Data reported in PMC4215946 (Bioorganic & medicinal chemistry, 2013).

Tests used:
CEM cells [1] = test: Mitochondrial membrane potential; format: cell-based, human
Method in brief: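 CEM cells grown in RPMI with 10% heat-inactivated FBS at 37 °C, 5% CO2, then given 1 µM final test compound for 6 and 8 h. Stained with JC-1 (MitoProbe) per kit protocol: red aggregates mean polarized mitochondria, green monomers mean depolarized. Green cells scored by flow cytometry, about 10,000 events per sample. Controls were 50 µM CCCP, 1% v/v DMSO and untreated cells. Triplicates, mean ± standard deviation; two-tailed paired t-test.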

caspase-3 = test: Live-cell detection of intracellular caspase-3 activation; format: cell-based, human; details: CEM cells, 1 µM, 8 h
Method in brief: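 CEM cells in RPMI with 10% heat-inactivated FBS and penicillin/streptomycin, 37 °C, 5% CO2, seeded at 50,000 per well. Exposed to 1 µM test compound (DMSO dilutions) for 8 h, then labelled with fluorogenic NucView 488 caspase-3/7 live-cell substrate. Green-positive cells counted by flow cytometry, about 10,000 events per sample. Controls were 50 µM CCCP, 1% v/v DMSO and untreated cells. Mean ± standard deviation; two-tailed paired t-test.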

CEM cells [2] = test: Annexin V/PI apoptosis/necrosis assay; format: cell-based, human; details: 72 h
Method in brief: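 CEM cells in RPMI/10% heat-inactivated FBS, 50,000 per well, rested 1 h, then dosed from DMSO dilutions; 72 h, 37 °C, 5% CO2. Collected on ice, annexin V-FITC/PI in binding buffer 15 min on ice, dark; ~10,000 events by flow. Apoptotic = early+late annexin-positive; PI-only = necrotic. Controls: untreated, 1% DMSO, 1 mM H2O2. Four wells; three independent experiments.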

[3] = Solubility observation in cell culture medium; format: physicochemical; details: cell culture medium (aqueous environment)

Compound: CCCCCCCCCCCC(=O)c1cc(O)c2ccccc2c1O [Compound 3, 2-Dodecanoyl-1,4-naphthohydroquinone]
- mitochondrial depolarization (JC-1 green signal) (CEM cells [1]; 1 µM, 6 and 8 h): induced a significant increase in mitochondrial depolarization from 6 to 8 h
- caspase-3 activation (caspase-3): has a tendency to induce cytotoxicity via caspase-3 activation
- apoptosis (annexin V-FITC positive cells, early + late) (CEM cells [2]; 10 µM): 95.35%
- mode of cell death (apoptosis vs necrosis) (CEM cells [2]; 10 µM): preferentially induce cell death via apoptosis

Compound: C/C=C/C(=O)c1cc(O)c2ccccc2c1O [Compound 7, 2-Crotonyl-1,4-naphthohydroquinone]
- apoptosis (annexin V-FITC positive cells, early + late) (CEM cells [2]; 50 µM): 1.7%
- mode of cell death (apoptosis vs necrosis) (CEM cells [2]; 50 µM): elicited a substantial amount of necrosis instead of apoptosis

Compound: N#CC(C#N)=NNc1cccc(Cl)c1 [CCCP, carbonyl cyanide 3-chlorophenylhydrazone, reference compound]
- mitochondrial depolarization (JC-1 green signal) (CEM cells [1]; 50 µM, positive control): strongly induced mitochondrial depolarization

Compound: CCC(=O)c1cc(O)c2ccccc2c1O [Compound 4, 2-Propanoyl-1,4-naphthohydroquinone]
- solubility in cell culture medium [3]: generated insoluble crystals when added to the cell culture medium
